Measured values from ChEMBL document CHEMBL2021923, “Synthesis and antikinetoplastid activities of 3-substituted quinolinones derivatives” (Eur J Med Chem, 2012).

Experiments:
[1] = Cytotoxicity against mouse RAW264.7 cells assessed as cell survival at 100 uM after 24 hrs incubation by trypan blue exclusion method; assay type: cell-based; settings: read-out: Survival
Method in brief: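 RAW 264.7 mouse macrophages grown in DMEM with 10% heat-inactivated FBS, seeded at 5 × 10^4 cells/well, and held 24 h at 37 °C in 5% CO2. Medium was then replaced with fresh DMEM containing compound, followed by a further 24 h incubation. Cells were scraped off, stained with trypan blue and counted live on a hemocytometer. Viability is given as % of untreated cells (100%).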

Leishmania donovani [2] = test: Antikinetoplastid activity against Leishmania donovani MHOM/ET/67/HU3 promastigotes after 3 days incubation at 27 degC under dark condition and 5% CO2 atmosphere by MTT assay; assay type: functional, organism-based; settings: MHOM/ET/67/HU3, 72 h
[3] = test system: Trypanosoma brucei brucei; test: Antikinetoplastid activity against Trypanosoma brucei brucei CMP by drug incubation infectivity test; assay type: functional; settings: read-out: MEC
[4] = Cytotoxicity against human MCF7 cells assessed as cell survival at 100 uM after 72 hrs incubation by MTT assay; assay type: cell-based; settings: read-out: Survival
Leishmania donovani [5] = test: Antikinetoplastid activity against Leishmania donovani MHOM/ET/67/HU3 amastigotes after 3 days incubation at 37 degC under dark condition and 5% CO2 atmosphere by SYBR green I dye based assay; assay type: functional, organism-based; settings: MHOM/ET/67/HU3, 72 h
Method in brief: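 Axenic amastigotes were obtained by diluting log-phase LV9 promastigotes into amastigote medium (M-199 with KCl, glucose, glutamine, trypticase peptone, haemin, 20% FBS; pH 5.5) and grown at 37 °C in 5% CO2. Parasites were exposed to the compounds for 72 h, then lysed. Growth was read by SYBR Green I DNA fluorescence against a parasite-density standard range, and the IC50 was derived.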

MCF7 = test: Cytotoxicity against human MCF7 cells assessed as cell viability after 72 hrs incubation by MTT assay; assay type: cell-based; settings: MCF7, 72 h

SMILES | viability at 24 h, 100 µM [1] [%] | IC50 (Leishmania donovani [2]) [µM] | minimal effective concentration [3] [µM] | viability at 72 h, 100 µM [4] [%] | IC50 (Leishmania donovani [5]) [µM] | IC50 (MCF7) [µM]
N=C(N)c1ccc(OCCCCCOc2ccc(C(=N)N)cc2)cc1 [PENTAMIDINE] | 75 | 2.84 | 5 |  |  | 
COc1cc(C(=O)Nc2c(OS(=O)(=O)c3cccs3)c3ccccc3n(C)c2=O)cc(OC)c1OC |  | 14 | > 200 | 77 |  | 
Cn1c(=O)c(NC(=O)CCCCCCCCCCOn2nnc3ccccc32)c(O)c2ccccc21 |  | 34 | 200 | 72 |  | 
COc1cc(C(=O)Nc2c(OS(=O)(=O)c3ccc(C)cc3)c3ccccc3n(C)c2=O)cc(OC)c1OC |  | 41 | > 200 | 84 |  | 
CCCC(=O)Nc1c(O)c2ccccc2n(C)c1=O |  | 11 | > 200 | 97 | 3 | 
COc1ccc(C(=O)Nc2cc3ccccc3n(C)c2=O)cc1 |  | > 100 | > 200 | 89 |  | 
Cc1ccc(S(=O)(=O)Oc2c(N)c(=O)n(C)c3ccccc23)cc1 |  | 30 | 12.5 | 24 |  | 
COc1ccc(C(=O)Nc2cc3cc(OC)ccc3n(C)c2=O)cc1 |  | > 100 | > 200 | 22 |  | 
Cc1ccc(S(=O)(=O)Oc2c([N+](=O)[O-])c(=O)n(C)c3ccccc23)cc1 | 100 | 3 | > 200 |  | 2 | 
COc1ccc(C(=O)Nc2c(OS(=O)(=O)c3ccc(C)cc3)c3ccccc3n(C)c2=O)cc1 |  | 25 | > 200 | 82 |  | 
COc1cc(C(=O)Nc2c(OS(=O)(=O)c3ccc(C)cc3)c3ccccc3[nH]c2=O)cc(OC)c1OC |  | 18 | > 200 | 55 |  | 
Cc1ccc(S(=O)(=O)Oc2c(NC(=O)c3ccc(F)cc3)c(=O)n(C)c3ccccc23)cc1 |  | 49 | > 200 | 57 |  | 
Cn1c(=O)c(NC(=O)c2cc3ccccc3[nH]2)c(O)c2ccccc21 |  | > 100 | > 200 | 107 |  | 
Cn1c(=O)c(NC(=O)c2ccc3c(c2)CCC(C)(C)O3)c(O)c2ccccc21 |  | 56 | > 200 | 98 |  | 
Cc1ccc(S(=O)(=O)Oc2c(NC(=O)c3ccc4c(c3)C=CC(C)(C)O4)c(=O)n(C)c3ccccc23)cc1 |  | 30 | > 200 | 37 |  | 
COc1cc(C(=O)Nc2c(O)c3ccccc3n(C)c2=O)cc(OC)c1OC |  | 3.5 | > 200 | 100 | > 100 | 
CCCCCCCCCCCCCCCCOP(=O)([O-])OCC[N+](C)(C)C [MILTEFOSINE] | 85 |  |  |  | 5 | 
COc1ccc(C(=O)Nc2cc3cc(Br)ccc3n(C)c2=O)cc1 |  | > 100 | > 200 | 20 |  | 
Cc1ccc(S(=O)(=O)Oc2c(NC(=O)c3ccc4c(c3)CCC(C)(C)O4)c(=O)n(C)c3ccccc23)cc1 |  | 30 | > 200 | 100 |  | 
O=[N+]([O-])c1c(O)nc2ccccc2c1O | 90 | > 100 | > 200 |  |  | 
Cn1c(=O)c(NC(=O)c2ccc3c(c2)C=CC(C)(C)O3)c(O)c2ccccc21 |  | 53 | > 200 | 100 |  | 
Cc1ccc(S(=O)(=O)Oc2c(NC(=O)c3cc4ccccc4[nH]3)c(=O)n(C)c3ccccc23)cc1 |  | 42 | > 200 | 50 |  | 
CCCC(=O)Nc1c(OS(=O)(=O)c2ccc(C)cc2)c2ccccc2n(C)c1=O |  | 50 | > 200 | 55 |  | 
Cn1c(=O)c([N+](=O)[O-])c(O)c2ccccc21 | 80 | > 100 | > 200 |  |  | 
COc1ccc(C(=O)Nc2c(O)c3ccccc3n(C)c2=O)cc1 |  | 11 | > 200 | 81 | > 100 | 
Cn1c(=O)cc(O)c2ccccc21 | 70 | > 100 | > 200 |  |  | 
Cn1c(=O)c(NC(=O)c2ccc(F)cc2)c(O)c2ccccc21 |  | > 100 | > 200 | 74 |  | 
Cc1ccc(S(=O)(=O)Oc2c(NC(=O)CCCCCCCCCCOn3nnc4ccccc43)c(=O)n(C)c3ccccc23)cc1 |  | 37 | > 200 | 69 |  | 
CCCCNc1cc2ccccc2n(C)c1=O |  | > 100 | > 200 | 10 |  | 7
COc1cc(C(=O)Nc2c(O)c3ccccc3[nH]c2=O)cc(OC)c1OC |  | > 100 | > 200 | 76 |  | 
